Consider eleven compounds from ChEMBL document CHEMBL1641579, “Synthesis and biological evaluation of 7-substituted-1-(3-bromophenylamino)isoquinoline-4-carbonitriles as inhibitors of myosin light chain kinase and epidermal growth factor receptor” (Bioorg Med Chem, 2011).

Active and inactive are the calls of the source. No cut-off for these calls is given here.

Assay [1] has as its target T1, Epidermal growth factor receptor (Homo sapiens, UniProt P00533). Description: Inhibition of EGFR by HTRF assay. On the technique in general: In TR-FRET formats the signal depends on donor and acceptor labels being close together.
Assay [2] concerns the target T2, Myosin light chain kinase, smooth muscle (Homo sapiens, UniProt Q15746). The assay is described as follows: Inhibition of MLCK up to 40 uM by HTRF assay. In short, it runs like this:
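HTRF activity assay with peptide substrate STK1 at 375 nM and ATP at its Km (18 µM), in the presence of Ca2+/calmodulin. Kinase and inhibitor preincubated 30 min, then ATP plus substrate added. Detection by Eu-cryptate anti-phospho-STK1 antibody and streptavidin-XL665, with the 665/620 nm FRET ratio read. Eight inhibitor concentrations, Hill 4-parameter fit. At least two independent runs, each in duplicate. NI means no inhibition up to 40 µM.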

Assay [3] addresses T2, Myosin light chain kinase, smooth muscle. The assay is described as follows: Inhibition of MLCK by HTRF assay.
The target of assay [4] is T1, Epidermal growth factor receptor. The assay is described as follows: Inhibition of EGFR up to 40 uM by HTRF assay.

T2 sequence (Q15746 whole entry): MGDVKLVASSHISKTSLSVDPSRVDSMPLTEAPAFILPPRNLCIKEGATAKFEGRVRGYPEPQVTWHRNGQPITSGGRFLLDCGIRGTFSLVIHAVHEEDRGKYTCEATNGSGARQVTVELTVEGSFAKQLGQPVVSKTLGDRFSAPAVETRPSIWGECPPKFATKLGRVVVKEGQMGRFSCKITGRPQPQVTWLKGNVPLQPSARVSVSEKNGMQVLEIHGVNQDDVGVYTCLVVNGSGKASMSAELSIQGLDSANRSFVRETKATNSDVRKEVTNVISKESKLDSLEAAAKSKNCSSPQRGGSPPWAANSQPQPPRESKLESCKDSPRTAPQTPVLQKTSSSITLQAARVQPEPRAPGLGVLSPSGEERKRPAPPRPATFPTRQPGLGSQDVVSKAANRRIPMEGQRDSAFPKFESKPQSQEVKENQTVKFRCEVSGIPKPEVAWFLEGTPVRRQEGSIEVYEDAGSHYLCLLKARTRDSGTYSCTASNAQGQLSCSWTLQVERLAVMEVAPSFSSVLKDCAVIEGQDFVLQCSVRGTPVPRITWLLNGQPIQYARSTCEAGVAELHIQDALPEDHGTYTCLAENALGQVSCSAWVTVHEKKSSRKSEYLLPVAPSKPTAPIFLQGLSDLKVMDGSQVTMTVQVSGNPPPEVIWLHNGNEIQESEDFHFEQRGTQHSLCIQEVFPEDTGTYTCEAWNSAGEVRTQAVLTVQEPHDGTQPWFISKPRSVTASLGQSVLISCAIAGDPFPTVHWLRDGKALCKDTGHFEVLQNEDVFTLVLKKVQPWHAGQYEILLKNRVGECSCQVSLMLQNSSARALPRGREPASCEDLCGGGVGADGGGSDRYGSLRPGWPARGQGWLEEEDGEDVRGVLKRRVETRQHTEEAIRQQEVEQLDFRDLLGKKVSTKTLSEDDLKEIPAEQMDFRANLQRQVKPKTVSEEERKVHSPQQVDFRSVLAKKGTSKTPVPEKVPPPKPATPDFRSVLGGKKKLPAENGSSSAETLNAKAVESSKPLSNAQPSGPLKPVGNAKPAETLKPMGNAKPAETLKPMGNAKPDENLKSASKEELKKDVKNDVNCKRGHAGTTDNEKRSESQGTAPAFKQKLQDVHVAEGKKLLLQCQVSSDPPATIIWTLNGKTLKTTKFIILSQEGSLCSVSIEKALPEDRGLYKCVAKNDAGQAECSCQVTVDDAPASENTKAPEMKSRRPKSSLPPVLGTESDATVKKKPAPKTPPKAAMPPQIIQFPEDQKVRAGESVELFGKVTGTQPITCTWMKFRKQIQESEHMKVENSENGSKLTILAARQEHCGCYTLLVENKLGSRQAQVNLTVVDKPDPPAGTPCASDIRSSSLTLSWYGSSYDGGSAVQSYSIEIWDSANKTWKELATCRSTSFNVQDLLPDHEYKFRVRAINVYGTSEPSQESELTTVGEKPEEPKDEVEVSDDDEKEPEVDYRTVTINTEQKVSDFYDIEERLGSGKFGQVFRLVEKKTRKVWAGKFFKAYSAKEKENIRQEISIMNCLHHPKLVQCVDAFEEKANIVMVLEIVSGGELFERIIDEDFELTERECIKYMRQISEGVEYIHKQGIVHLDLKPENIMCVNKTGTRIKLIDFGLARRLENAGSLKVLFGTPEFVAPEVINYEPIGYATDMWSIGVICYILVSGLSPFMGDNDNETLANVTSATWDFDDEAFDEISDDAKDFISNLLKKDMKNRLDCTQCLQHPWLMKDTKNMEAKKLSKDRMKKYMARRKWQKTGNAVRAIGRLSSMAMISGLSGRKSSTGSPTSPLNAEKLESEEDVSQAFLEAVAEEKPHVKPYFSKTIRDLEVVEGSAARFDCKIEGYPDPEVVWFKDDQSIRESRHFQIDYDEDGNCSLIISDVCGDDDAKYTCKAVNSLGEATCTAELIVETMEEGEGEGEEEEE
T1 sequence (P00533 whole entry): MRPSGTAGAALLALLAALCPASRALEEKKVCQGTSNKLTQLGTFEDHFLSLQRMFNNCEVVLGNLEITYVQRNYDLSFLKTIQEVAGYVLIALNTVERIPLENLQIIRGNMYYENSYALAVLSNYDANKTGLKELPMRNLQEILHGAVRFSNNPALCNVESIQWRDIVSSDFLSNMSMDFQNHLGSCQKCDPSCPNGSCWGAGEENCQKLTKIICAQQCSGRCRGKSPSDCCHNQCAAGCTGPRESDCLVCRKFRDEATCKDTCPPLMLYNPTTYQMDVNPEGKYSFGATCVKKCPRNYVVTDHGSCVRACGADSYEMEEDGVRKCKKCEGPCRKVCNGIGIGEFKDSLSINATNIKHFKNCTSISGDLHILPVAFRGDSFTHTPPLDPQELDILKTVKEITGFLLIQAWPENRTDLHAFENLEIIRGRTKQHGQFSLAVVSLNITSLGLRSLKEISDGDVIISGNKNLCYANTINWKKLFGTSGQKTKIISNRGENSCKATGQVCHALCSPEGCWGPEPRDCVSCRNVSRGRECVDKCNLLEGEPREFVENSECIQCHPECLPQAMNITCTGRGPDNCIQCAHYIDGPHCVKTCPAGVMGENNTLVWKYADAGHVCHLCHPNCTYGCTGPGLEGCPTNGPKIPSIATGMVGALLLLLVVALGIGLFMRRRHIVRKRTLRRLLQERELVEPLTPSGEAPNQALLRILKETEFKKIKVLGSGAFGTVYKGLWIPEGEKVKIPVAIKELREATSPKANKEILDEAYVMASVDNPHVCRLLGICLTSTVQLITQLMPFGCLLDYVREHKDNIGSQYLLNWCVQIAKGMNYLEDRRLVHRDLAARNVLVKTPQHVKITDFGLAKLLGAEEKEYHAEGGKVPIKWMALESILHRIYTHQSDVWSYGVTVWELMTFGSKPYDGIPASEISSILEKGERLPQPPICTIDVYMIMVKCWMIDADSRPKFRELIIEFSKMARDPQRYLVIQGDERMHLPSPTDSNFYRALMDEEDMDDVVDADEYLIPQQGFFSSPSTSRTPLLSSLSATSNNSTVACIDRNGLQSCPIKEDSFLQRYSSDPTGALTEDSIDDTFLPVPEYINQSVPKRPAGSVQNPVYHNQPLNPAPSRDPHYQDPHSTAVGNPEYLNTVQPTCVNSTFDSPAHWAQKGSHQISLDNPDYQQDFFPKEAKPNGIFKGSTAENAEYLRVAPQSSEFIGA

In the case of `N#Cc1cnc(Nc2cccc(Br)c2)c2cc(NC(=O)c3ccco3)ccc12`, the 50% inhibitory concentration (IC50) (as a rule, the point on the concentration scale where inhibition reaches its midpoint) in assay [1] worked out at 55.6 µM. In assay [2], the inhibition result is “inactive”.

As for `NCCCCCCNS(=O)(=O)c1cccc2c(Cl)cccc12`, the affinity in assay [3] corresponds to a Ki of 110 µM.

Compound `COC[C@H]1OC(=O)c2coc3c2[C@@]1(C)C1=C(C3=O)[C@@H]2CCC(=O)[C@@]2(C)C[C@H]1OC(C)=O` [WORTMANNIN] returned an IC50 in assay [3] of 0.17 µM.

In the case of `N#Cc1cnc(Nc2cccc(Br)c2)c2cc(NC(=O)CCN3CCOCC3)ccc12`, in assay [1], the half-maximal inhibitory concentration (IC50) stood at 6.9 µM. For the same compound, the inhibition entry in assay [2] is “inactive”.

`CCC(=O)Nc1ccc2c(C#N)cnc(Nc3cccc(Br)c3)c2c1` showed an IC50 in assay [1] of 20.8 µM. Further, the inhibition entry in assay [2] was “inactive”.

In turn, `N#Cc1cnc(Nc2cccc(Br)c2)c2cc(NC(=O)[C@@H]3CCC(=O)N3)ccc12` returned an IC50 in assay [1] of 2.2 µM. Further, the inhibition result in assay [2] was “inactive”.

Regarding `N#Cc1cnc(Nc2cccc(Br)c2)c2cc(NC(=O)c3cc4ccccc4[nH]3)ccc12`, the inhibition entry in assay [2] and in assay [4] was “inactive” throughout.

Turning to `O=S(=O)(c1cccc2c(I)cccc12)N1CCCNCC1`, the Ki (commonly a dissociation constant, usually derived from enzyme kinetics or from competition with a known ligand) in assay [3] was found to be 0.3 µM.

In assay [3], `O=S(=O)(c1cccc2cnccc12)N1CCCNCC1` [FASUDIL] came in with an IC50 of 21.6 µM and a Ki of 36 µM.

As to `N#Cc1cnc(Nc2cccc(Br)c2)c2cc(NC(=O)c3ccoc3)ccc12`, the IC50 in assay [1] was 45.2 µM. Moreover, the inhibition entry in assay [2] was “inactive”.

For the compound `CCOC(=O)Nc1ccc2c(C#N)cnc(Nc3cccc(Br)c3)c2c1`, the IC50 in assay [1] turned out to be 12.8 µM. The inhibition result in assay [2] was “inactive”.
